tim10-1 inh: inhibits growth of tim10-1 mutant yeast. hit rate 2.2% among 330,000. S. cerevisiae tim10-1 ts strain growth, BacTiter-Glo, 24 h. AID 463190. inhibition, % at 20 µM;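 active = inhibition of at least 40%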;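 also: mutant grown at 25 °C; 0% = DMSO wells with yeast and 100% = wells holding no yeast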
tim23-1 inh: growth inhibitors of tim23-1 mutant yeast; S. cerevisiae tim23-1 growth, BacTiter-Glo luminescence, 24 h; inhibition, % at 20 µM; hit rate 1.3% among 330,000;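 active = growth inhibition of the mutant yeast at or above 50%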;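 also: temperature-sensitive mutant grown at 25 °C; plate controls were DMSO-treated mutant yeast for no effect and medium wells lacking yeast for full effect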
UPR CHOP act: apoptotic UPR (CHOP) activation | CHO-CHOP luciferase reporter, luminescence; percent of tunicamycin response over DMSO baseline | hit rate 0.34% among 330,000 | activation, % at 10 µM;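 active = at 10 µM dose, activation of 40% or more, normalized to positive control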;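 also: 100% = tunicamycin at 10 µg/mL and 0% = DMSO alone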
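Assay system: CHO-CHOP cells, stable luciferase reporter of PERK-eIF2a-CHOP signalling / Buffer or medium: F12 plus 10% serum / Compound dosing: one dose, 10 µM in 0.5% DMSO / Times: 6 h compound treatment, 37 °C / Technique: luciferase luminescence / Read-out: % reporter activation, DMSO baseline versus tunicamycin full activation / Benchmarks: tunicamycin and DMSO controls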
UPR XBP1 act: adaptive UPR (XBP1) activation; CHO-XBP1 luciferase reporter, IRE1-XBP1 UPR activation, luminescence; percent of tunicamycin response, DMSO as zero; activation, % at 20 µM; hit rate 0.33% among 330,000; AID 463104;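 active = versus positive control, 20 µM dose yields 30% or more activation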;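 also: 100% = tunicamycin at 10 µg/mL and 0% = DMSO only wells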
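assay system = CHO-XBP1 luciferase reporter cells | amount = 1000 cells/well | buffer or medium = F12 plus 10% FBS | compound dosing = single point, 20 µM final compound, 1% DMSO | incubation = 16-18 h cell attachment at 37 °C, then 6 h compound exposure | detection = Steady-Glo luminescence read | controls = tunicamycin 10 µg/mL and vehicle-only wells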
TIM10 inh: growth inhibitors of TIM10 yeast strain. S. cerevisiae TIM10 strain growth, BacTiter-Glo luminescence, 24 h. inhibition, % at 10 µM. hit rate 1.4% among 330,000. AID 463195;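 active = inhibition of 40% or more at the single tested concentration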;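 also: wild-type TIM10 isogenic control strain grown at permissive 25 °C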
tim10-1 confirm: confirmation of tim10-1 mutant yeast growth inhibitors; shares compounds with tim10-1 inh; S. cerevisiae tim10-1 ts strain growth, BacTiter-Glo, 24 h; inhibition, % at 20 µM; hit rate 56% among 7,400;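 active = inhibition of yeast growth at or above a set limit in either of two repeat tests at 20 µM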;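 also: tim10-1 mutant grown at permissive 25 °C to find synthetic lethal compounds; 0% = DMSO yeast wells and 100% = medium wells without yeast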
* hit, by the source's call; nt = no result shown. Sampled rows, rich in hits. Any-hit rate of the full collection: about 3.9%.

SMILES	tim10-1 inh	tim23-1 inh	UPR CHOP act	UPR XBP1 act	TIM10 inh	tim10-1 confirm
CCCCCOc1ccc(C(=O)C(c2ccccc2)N2CCOCC2)cc1 (stereo not drawn)	30	20	-1	-1	35	nt
O=C(Oc1ccc2ccc(=O)oc2c1)c1ccco1	46*	31	0	2	30	20
CC(C)C[C@@H](CN=[N+]=[N-])N1CCN(Cc2ccccc2)CCC1=O	19	26	-1	1	14	nt
CN(C)c1ccc(C(=S)N2CCN(S(=O)(=O)c3ccccc3)CC2)cc1	40*	21	0	-3	19	20
COC(=O)C1=C(C(=O)OC)[C@@H]2N(Cc3ccccc3)c3ccccc3[C@@]23C[C@@H](C(=O)OC)N(C(=O)c2cccs2)C3=N1	42*	42	17	7	18	30
COc1cccc(CNC(=S)Nc2cc(OC)ccc2OC)c1	45*	14	0	-3	11	25
CCCCN(C(=O)c1ccc(-c2ccc(Cl)cc2)o1)c1c(N)n(CCC)c(=O)[nH]c1=O	21	25	-1	2	9	nt
CCCCc1ccc(NC(=S)NCC2CCCO2)cc1 (stereo not drawn)	45*	26	1	0	34	34*
CCN(CC)CCN(C(=O)c1cc2ccccc2cc1OC)c1nc2ccc(F)cc2s1	57*	43	1	-3	25	14
COC(=O)C1C2C=CC3(CN(c4cccc(Cl)c4)C(=O)C13)O2 (stereo not drawn)	14	15	0	-1	4	nt
Cc1ccc(-c2csc(N3CCN(CCCn4c(-c5ccncc5)nc5ccccc54)CC3)n2)cc1	40*	-14	2	8	-1	19
Cc1ccc(-c2csc(NC(=O)CN3CC(C)OC(C)C3)n2)cc1 (stereo not drawn)	40*	41	0	-5	26	34*
COc1ccc(CN(C)S(=O)(=O)c2ccc3c(c2)OCCO3)cc1	47*	36	0	-3	17	20
O=C(O)CCC1c2cc3c4cc2OC2Oc5cc6c(cc51)C(CCC(=O)O)c1cc5c7cc1OC(O6)c1cc6cc(c1)Oc1cc(cc(C(=O)O)c1)Oc1cc8cc(c1)C(Oc1cc(c(cc1C5CCC(=O)O)C3CCC(=O)O)OC(O4)c1cc(cc(c1)Oc1cc(cc(C(=O)O)c1)O8)Oc1cc(cc(C(=O)O)c1)Oc1cc(cc2c1)Oc1cc(cc(C(=O)O)c1)O6)O7 (stereo not drawn)	-17	1	3	-3	-21	nt
COc1cccc(OC)c1C(=O)NCCc1ccccc1	-25	0	0	3	-33	nt
O=C(/C=C/c1cccs1)c1cc(Br)ccc1OC(=O)N1CCOCC1	56*	35	-2	2	37	43*
O=C(CCC(=O)Nc1ccccc1Cl)NNC(=O)C1CCCCC1	-2	5	0	-4	-3	nt
CCNC(=S)Nc1ccc(N(c2ccccc2)C(C)C)cc1	42*	19	-1	-1	5	28
C/C(=N\NC(=S)NC1CCCCC1)c1c(F)cccc1F	4	34	2	0	17	nt
CCOc1ccccc1NC(=O)CCc1c(C)nn(-c2ccc(N3CCCCC3)nn2)c1C	12	26	2	-4	11	nt
O=C(CN1CCN(S(=O)(=O)c2ccccc2)CC1)Nc1ccc(Cl)c(Cl)c1	43*	10	1	-1	25	30*
C=CCn1c(C(CC)CC)nc2ccccc21	12	12	0	-1	4	nt
CCOc1ccccc1N(CC)C(=O)c1nn(C)c2c1CSc1ccccc1-2	38	39	0	0	16	nt
COc1ccc(-c2n[nH]c(=S)n2-c2ccccc2C)cc1	16	19	0	0	0	nt
CCCOC(=O)c1ccc(NS(=O)(=O)c2cccs2)cc1	54*	38	1	2	30	35*
NC(=S)Cc1nc(-c2ccccc2)cs1	51*	42	2	0	39	44*
CCOC(=O)COc1ccc2c(c1)c(C(C)=O)c(C)n2-c1ccc(OC)cc1	19	36	1	-4	21	nt
Cc1ccc(/C(N)=N/OC(=O)N2CCOCC2)cc1	58*	29	3	1	30	46*
CCN(CC)CCN(C(=O)c1ccc2ccccc2c1)c1nc2ccc(OC)cc2s1	49*	37	2	0	4	-2

Assay outcomes from PubChem BioAssay.
